The results in this text go back to ChEMBL document CHEMBL5325511, “Discovery of N-(4-(Aminomethyl)phenyl)-5-methylpyrimidin-2-amine Derivatives as Potent and Selective JAK2 Inhibitors” (ACS Med Chem Lett, 2023).

SMILES strings stand for the structures.

The nature of this series: AUC(0 to t) in Sprague-Dawley rat at 5 mg/kg, po measured upto 24 hrs by LC-MS/MS analysis. The class given is ADME, organism-based. Details: time < 24 hrs, dose 5 mg/kg, route po. As to conditions: in vivo. Summed up:
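Sprague–Dawley rats, n = 5, dosed at 5 mg/kg as a solution in 2% ethanol and 1% Tween 80, pH 5.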

Compound `C=CS(=O)(=O)NCc1ccc(Nc2ncc(C)c(-c3cnn(C(C)C)c3)n2)cc1` came in with an AUCt of 3517.9 ng·h/mL.
